Assay results collected from several papers.
Lines come from different studies, so protocols differ.

For `Oc1cccc(-c2nc(N3CCOCC3)c3oc4ncccc4c3n2)c1`, the inhibition was 14.3% (MOLM-13; cell growth or viability, CCK-8; 1 µM).
For `O=C(N[C@@H](CSCc1ccc([N+](=O)[O-])cc1)C(=O)NO)c1ccccc1`, the IC50 was 2.37 µM (NCI-H1573; cell growth or viability, MTT; 48 h).
For `CC(=O)O[C@H]1C(=O)[C@@]2(C)[C@H]([C@H](OC(=O)c3ccccc3)[C@]3(O)C[C@H](OC(=O)[C@H](O)[C@@H](NC(=O)c4ccccc4)c4ccccc4)C(C)=C1C3(C)C)[C@]1(OC(C)=O)CO[C@@H]1C[C@@H]2O`, the viability was 5.97% (CHP-212; cell growth or viability, SRB; 10 µM).
`CCNNC(=O)c1ccc(CN(CC(=O)NCc2ccccc2)C(=O)c2ccc(N(C)C)cc2)cc1` has an IC50 of 4.62 µM (A2780cisR; cell growth or viability, MTT; 72 h).
The GI50 of `[NH2][Pt]([NH2])([Cl])[Cl]` is reported as 2.7 µM (SW1573; cell growth or viability, SRB).
With `CCCCCCCCCCCCCCCCCCOc1cccc(CC(=O)OCCC[N+](C)(C)C)c1` the inhibition was 24.1% (NCI-H23; cell growth or viability, SRB; 10 µM).
The inhibition of `COc1ccc2oc(-c3ccc4nc(N)oc4c3)c/c(=N\c3ccccc3NC(=O)CCN)c2c1` is reported as 61.4% (MOLM-13; cell growth or viability, CCK-8; 1 µM).
For `CCc1nc(C(N)=O)c(Nc2ccc(N3CCC(N4CCN(C)CC4)CC3)c(OC)c2)nc1NC1CCOCC1`, the GI50 was 0.032 µM (MOLM-13; cell growth or viability; 72 h).
For `Nc1ccccc1/N=c1\cc(-c2ccc3c(c2)OCO3)oc2ccccc12`, the inhibition was 5.39% (MOLM-13; cell growth or viability, CCK-8; 1 µM).
`C(=N\Nc1cc(N/N=C/c2cccc3cccnc23)ncn1)/c1cccc2cccnc12` gave an IC50 of 17.6 µM (Bel-7402; cell growth or viability, MTT; 48 h).
`CNCc1ccc(-c2cc(-c3nc(-c4ccc(S(=O)(=O)C(C)C)cc4)cnc3N)on2)cc1` gave an IC50 of 1.98 µM (CT26; cell growth or viability, ATP luminescence; 48 h).
`N[C@@H](CO)C(=O)Nc1ccccc1/N=c1\cc(-c2ccc3c(c2)OCO3)oc2ccccc12` has an inhibition of 8.02% (MOLM-13; cell growth or viability, CCK-8; 1 µM).
With `C#Cc1cccc(Nc2ncnc3cc(OCCOC)c(OCCOC)cc23)c1` the IC50 was greater than 20 µM (Bel-7402; cell growth or viability, MTT; 48 h).
`COc1ccc2/c(=N/c3ccccc3NC(=O)[C@H](C)N)cc(-c3ccc4c(c3)OCCO4)oc2c1` gave an inhibition of 6.88% (MOLM-13; cell growth or viability, CCK-8; 1 µM).
With `CC(C)C[C@H](NC(=O)[C@H](Cc1ccccc1)NC(=O)c1cnccn1)B(O)O` the viability was 88% (CHP-212; cell growth or viability, SRB; 0.3704 µM).
`COCCC(=O)Nc1ccccc1/N=c1\cc(-c2ccc3c(c2)OCO3)oc2ccccc12` gave an inhibition of 6.03% (MOLM-13; cell growth or viability, CCK-8; 1 µM).
For `O=C(C[C@@H](C(F)F)n1ccc(F)n1)N1CCC(O)(Cn2cnc3c(cnn3-c3ccc(F)cc3)c2=O)CC1`, the viability was 47.2% (CHP-212; cell growth or viability, SRB; 82.3 nM).
With `CCCCCCCCCCCCCCCCCCOc1ccc(CC(=O)OCCC[N+](C)(C)C)cc1` the inhibition was 18.9% (NCI-H23; cell growth or viability, SRB; 10 µM).
For `C(=N\Nc1cc(N/N=C/c2cccc3cccnc23)nc(-c2ccccc2)n1)/c1cccc2cccnc12`, the IC50 was 11.1 µM (Bel-7402; cell growth or viability, MTT; 48 h).
The viability of `COc1cccc2c1C(=O)c1c(O)c3c(c(O)c1C2=O)C[C@@](O)(C(=O)CO)C[C@@H]3O[C@H]1C[C@H](N)[C@H](O)[C@H](C)O1` is reported as 19.4% (CHP-212; cell growth or viability, SRB; 0.3704 µM).
The IC50 of `C[C@@H]1COCCN1c1cc(C2([S@](C)(=N)=O)CC2)nc(-c2cc[nH]c3nccc2-3)n1` is reported as 8.64 µM (CT26; cell growth or viability, ATP luminescence; 48 h).
The inhibition of `CCCCCCCCCCCCCCCCCCOc1ccccc1CC(=O)OCC[N+](CC)(CC)CC` is reported as 86.9% (NCI-H23; cell growth or viability, SRB; 10 µM).
With `N#CSCCCCOc1ccc2c(-c3ccccc3)cc(=O)oc2c1` the GI50 was 25 µM (SW1573; cell growth or viability, SRB).
`CCCCCCCCCCCCCCCCCCOc1ccc(CC(=O)OCC[N+](CC)(CC)CC)cc1` gave an inhibition of 39.5% (NCI-H23; cell growth or viability, SRB; 10 µM).
`[NH2][Pt]([NH2])([Cl])[Cl]` has an IC50 of 75.8 µM (NCI-H1573; cell growth or viability, MTT; 48 h).
For `CCCCCCCCCCCCCCCCCCOc1ccccc1CC(=O)OCC[N+]1(C)CCCCC1`, the inhibition was 70.2% (NCI-H23; cell growth or viability, SRB; 10 µM).
`COc1ncnc(C2CC2)c1-c1ncc2cnn(Cc3ccc(-c4nc(C(F)(F)F)cn4C(C)C)cc3)c2n1` has a viability of 76.7% (CHP-212; cell growth or viability, SRB; 25 µM).
`CCCCCCCCCCCCCCCCCCOc1cccc(CC(=O)OCC[N+]2(C)CCOCC2)c1` gave an inhibition of 4.14% (NCI-H23; cell growth or viability, SRB; 10 µM).
The inhibition of `NCCCCC(=O)Nc1ccccc1/N=c1\cc(-c2ccc3c(c2)OCO3)oc2ccccc12` is reported as -0.26% (MOLM-13; cell growth or viability, CCK-8; 1 µM).
The inhibition of `O=C(O[C@@H]1COC(=O)c2cc(O)c(O)c(O)c2-c2c(cc(O)c(O)c2O)C(=O)O[C@H]1[C@@H]1OC(=O)c2cc(O)c(O)c(O)c2-c2c(O)c(O)c(O)c3c2C(=O)O[C@H]1[C@@H]3O)c1cc(O)c(O)c(O)c1` is reported as 52% (SIM-A9; NO release, inhibitor, Griess; 10.7 µM, LPS-stimulated).
With `COC(=O)[C@H]1[C@@H](O)[C@@]2(O)c3c(OC)cc(O[C@@H]4O[C@@H]([C@H](O)CO)CO[C@H]4OC)cc3O[C@@]2(c2ccc(OC)cc2)[C@@H]1c1ccccc1` the IC50 was 0.005 µM (C6661; cell growth or viability, MTS; 72 h).
`CCCCCCCCCCCCCCCCCCOc1cccc(CC(=O)OCC[N+]2(C)CCCC2)c1` has an inhibition of 24.6% (NCI-H23; cell growth or viability, SRB; 10 µM).
For `Cc1cnc(CNC(=O)c2c(=O)c3ccc(N4CCCN(C)CC4)nc3n3c2sc2ccccc23)cn1`, the IC50 was 0.5 µM (C6661; cell growth or viability, MTS; 72 h).
`CCCCCCCCCCCCCCCCCCOc1ccccc1CC(=O)OCC[N+](C)(C)C` has an inhibition of 59.8% (NCI-H23; cell growth or viability, SRB; 10 µM).
`CC(C)(C)[C@H](N)C(=O)Nc1ccccc1/N=c1\cc(-c2ccc3c(c2)OCO3)oc2ccccc12` has an inhibition of 4.05% (MOLM-13; cell growth or viability, CCK-8; 1 µM).
